According to ChEMBL document CHEMBL4002631, “Synthesis, antimycobacterial and cytotoxic activity of α,β-unsaturated amides and 2,4-disubstituted oxazoline derivatives” (Bioorg Med Chem Lett, 2017):
In brackets after ≈: the same amount, converted by molar mass.

Test system: Mycobacterium tuberculosis
Test: Antimycobacterial activity against isoniazid/rifampicin/ethambutol-resistant Mycobacterium tuberculosis clinical isolate after 4 days by Alamar blue assay
Type: functional
Details: 96 h
Outline: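 Microplate Alamar blue assay against M. tuberculosis H37Rv (sensitive to isoniazid, rifampicin and ethambutol) and a clinical isolate resistant to all three drugs. Compounds were tested at 256, 128, 64, 32, 16, 8, 4, 2 and 1 µg/mL. Isoniazid, rifampicin, ethambutol and ofloxacin controls were run under the same conditions. MIC is given in µg/mL and converted to µM.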

SMILES | MIC [µM]
C(=C\c1ccccc1)/C1=N[C@@H](Cc2ccccc2)CO1 | 30.4 (≈ 8.01 µg/mL)
C(=C\c1cccs1)/C1=N[C@@H](Cc2ccccc2)CO1 | 7.4 (≈ 1.99 µg/mL)
O=C(/C=C/c1ccc(OCc2ccccc2)cc1)N[C@H](CO)Cc1ccccc1 | 41.2 (≈ 16 µg/mL)
COc1ccc(/C=C/C2=N[C@@H](Cc3ccccc3)CO2)cc1 | 6.8 (≈ 1.99 µg/mL)
COc1ccc(/C=C/C(=O)N[C@H](CO)Cc2ccccc2)cc1 | 51.3 (≈ 16 µg/mL)
O=C(/C=C/c1cccs1)N[C@H](CO)Cc1ccccc1 | 55.6 (≈ 16 µg/mL)
O=C(/C=C/c1ccccc1)N[C@H](CO)Cc1ccccc1 | 56.8 (≈ 16 µg/mL)
Fc1ccc(/C=C/C2=N[C@@H](Cc3ccccc3)CO2)cc1 | 56.9 (≈ 16 µg/mL)
Clc1ccc(/C=C/C2=N[C@@H](Cc3ccccc3)CO2)cc1 | 26.9 (≈ 8.01 µg/mL)
C(=C\c1ccc(OCc2ccccc2)cc1)/C1=N[C@@H](Cc2ccccc2)CO1 | 21.6 (≈ 7.98 µg/mL)
O=C(/C=C/c1ccc(Cl)cc1)N[C@H](CO)Cc1ccccc1 | 50.6 (≈ 16 µg/mL)
O=C(/C=C/c1ccc(F)cc1)N[C@H](CO)Cc1ccccc1 | 53.4 (≈ 16 µg/mL)
CC[C@@H](CO)NCCN[C@@H](CC)CO [ETHAMBUTOL] | > 1250
NNC(=O)c1ccncc1 [ISONIAZID] | 58.3 (≈ 8 µg/mL)
CC1COc2c(N3CCN(C)CC3)c(F)cc3c(=O)c(C(=O)O)cn1c23 (stereo unspecified) [OFLOXACIN] | 5.5 (≈ 1.99 µg/mL)
CO[C@H]1/C=C/O[C@@]2(C)Oc3c(C)c(O)c4c(O)c(c(/C=N/N5CCN(C)CC5)c(O)c4c3C2=O)NC(=O)/C(C)=C\C=C\[C@H](C)[C@H](O)[C@@H](C)[C@@H](O)[C@@H](C)[C@H](OC(C)=O)[C@@H]1C [RIFAMPIN] | 19.4 (≈ 16 µg/mL)
